Results: BindingDB's records for doi:10.1021/acs.jmedchem.7b00861 (Leiden University, 2017)
Values joined by “and” are separate entries in the source; they are usually repeats but may differ in a detail not shown here. Equal entries are not always repeated. One block for each molecule: values may come before it.

Experiments:
Cannabinoid receptor 1 [1] = target: T1, Cannabinoid receptor 1 (Homo sapiens, UniProt P21554); assay: Antagonist activity at recombinant human CB1 receptor expressed in HEK293 cell membranes assessed as inhibition of CP55940-induced [35S]GTPgammaS binding preincubated for 1 hr followed by CP55940 addition and subsequent incubation with [35S]GTPgammaS measured after 30 mins by scintillation spectrometry
How it was run: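 Antagonism was measured by [35S]GTPγS binding at 30 °C on membranes of HEK-293 cells stably expressing recombinant human CB1.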

Cannabinoid receptor 1 [2] = target: T1, Cannabinoid receptor 1; assay: Displacement of [3H]CP55940 from recombinant human CB1 receptor expressed in beta-galactosidase expressing CHOK1 cell membranes after 60 mins by scintillation spectrometry

T1 sequence (P21554 whole entry): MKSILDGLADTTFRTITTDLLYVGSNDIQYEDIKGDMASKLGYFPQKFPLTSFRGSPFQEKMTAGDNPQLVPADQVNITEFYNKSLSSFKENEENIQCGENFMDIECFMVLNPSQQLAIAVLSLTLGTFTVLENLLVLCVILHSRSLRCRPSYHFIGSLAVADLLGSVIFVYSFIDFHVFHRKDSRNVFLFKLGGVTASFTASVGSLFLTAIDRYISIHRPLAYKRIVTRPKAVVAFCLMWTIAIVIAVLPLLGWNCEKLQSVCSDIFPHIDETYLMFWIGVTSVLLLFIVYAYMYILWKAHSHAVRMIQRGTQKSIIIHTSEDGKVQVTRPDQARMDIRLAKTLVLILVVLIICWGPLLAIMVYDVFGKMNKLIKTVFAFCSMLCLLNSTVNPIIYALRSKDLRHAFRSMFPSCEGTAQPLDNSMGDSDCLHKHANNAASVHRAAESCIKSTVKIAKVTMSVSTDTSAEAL

IC50 (Cannabinoid receptor 1 [1]): 1.58 nM
Compound: Cc1c(C(=O)N[C@@H]2CCCC[C@@H]2O)nc(-c2ccc(Cl)cc2Cl)n1-c1ccc(OS(=O)(=O)CCC(F)(F)F)cc1

Compound: Cc1c(C(=O)N[C@@H]2CCCC[C@@H]2N(C)C)nc(-c2ccc(Cl)cc2Cl)n1-c1ccc(OS(=O)(=O)CCC(F)(F)F)cc1
Ki (Cannabinoid receptor 1 [2]): 2.5 nM | IC50 (Cannabinoid receptor 1 [1]): 79 nM and 83 nM

Compound: Cc1c(C(=O)NN2CCCCC2)nc(-c2ccc(Cl)cc2Cl)n1-c1ccc(OCCC(F)(F)F)cc1
Ki (Cannabinoid receptor 1 [2]): 0.794 nM | IC50 (Cannabinoid receptor 1 [1]): 5.01 nM

Compound: Cc1c(C(=O)NN2CCCCC2)nc(-c2ccc(Cl)cc2Cl)n1-c1ccc(OCCCC(F)(F)F)cc1
Ki (Cannabinoid receptor 1 [2]): 0.2 nM

Compound: CCCCS(=O)(=O)Oc1ccc(-n2c(-c3ccc(Cl)cc3Cl)nc(C(=O)NN3CCCCC3)c2C)cc1
Ki (Cannabinoid receptor 1 [2]): 0.126 nM

Compound: Cc1c(C(=O)NN2CCCCC2)nc(-c2ccc(Cl)cc2Cl)n1-c1ccc(OS(=O)(=O)CCCC(F)(F)F)cc1
Ki (Cannabinoid receptor 1 [2]): 0.1 nM

IC50 (Cannabinoid receptor 1 [1]): 1.26 nM
Compound: Cc1c(C(=O)N[C@H]2CCC[C@H](O)C2)nc(-c2ccc(Cl)cc2Cl)n1-c1ccc(OS(=O)(=O)CCC(F)(F)F)cc1

Compound: Cc1c(C(=O)N[C@@H]2CCCC[C@H]2O)nc(-c2ccc(Cl)cc2Cl)n1-c1ccc(OS(=O)(=O)CCC(F)(F)F)cc1
Ki (Cannabinoid receptor 1 [2]): 0.2 nM

Compound: Cc1c(C(=O)N[C@H]2CCCC[C@H]2N)nc(-c2ccc(Cl)cc2Cl)n1-c1ccc(OS(=O)(=O)CCC(F)(F)F)cc1
Ki (Cannabinoid receptor 1 [2]): 0.316 nM | IC50 (Cannabinoid receptor 1 [1]): 6.3 nM

Compound: Cc1c(C(=O)Nc2ccc(F)nc2)nc(-c2ccc(Cl)cc2Cl)n1-c1ccc(OS(=O)(=O)CCC(F)(F)F)cc1
Ki (Cannabinoid receptor 1 [2]): 0.1 nM

Compound: Cc1c(C(=O)Nc2ccc(C(F)(F)F)cn2)nc(-c2ccc(Cl)cc2Cl)n1-c1ccc(OS(=O)(=O)CCC(F)(F)F)cc1
Ki (Cannabinoid receptor 1 [2]): 0.126 nM

Compound: Cc1c(C(=O)NN2CCCCC2)nc(-c2ccc(Cl)cc2Cl)n1-c1ccc(OS(=O)(=O)CCC(C)(C)C)cc1
Ki (Cannabinoid receptor 1 [2]): 0.501 nM | IC50 (Cannabinoid receptor 1 [1]): 2 nM

Compound: Cc1c(C(=O)NN2CCCCC2)nc(-c2ccc(Cl)cc2Cl)n1-c1ccc(OS(=O)(=O)CCC(F)(F)F)cc1
Ki (Cannabinoid receptor 1 [2]): 0.126 nM
